Bioassay records as filed in PubChem.
Only some compounds are listed: those with a hit (about 3.8% of all), similar ones and a draw of the others.
CSC inhib: blocks cancer stem cells. inhibition, % at 7.5 µM. cancer stem cell-like cells viability, luminescence. 300,000 tested, 1.1% active; in the data active means inhibition above about 75%; tested in HMLE shEcad cells
TMEM16A act: activators or potentiators of mouse TMEM16A chloride channel; Q8BHY3; 340,000 tested, 0.3% active; B-score at 10 µM; HEK293 TMEM16A/YFP-H148Q/I152L, iodide quench fluorescence; hits give low values;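 active means fluorescence-ratio B-score plate-corrected deviation score at least 3 library SD below zero, with starting fluorescence score within 5 deviations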;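 further: channel opened by trigger with iodide after compound preincubation; score built on the fluorescence ratio of max minus min over baseline; more negative score means more quench and so TMEM16A activation or potentiation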
Beta cell apopt: beta cell apoptosis inhibition; protection from apoptosis, % (test concentration not listed); 300,000 tested, 0.8% active; INS-1E cytokine-induced death, ATP luminescence, 48 h; percent of positive-control rescue, neutral wells zero; AID 435005;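 active means Every replicate reaches about 75%, or at least half do and their mean reaches it too, limit read from the data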;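 further: higher means more ATP so stronger rescue from cytokine killing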
ANO1 block: blocks the mouse calcium-activated chloride channel TMEM16A. Q8BHY3. HEK293 TMEM16A/YFP iodide influx fluorescence, ionomycin. normalized B-score (activity score, 25-100; higher = stronger inhibition) at 10 µM. 310,000 tested, 1.2% active. AID 588511;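 active means ratio plate-corrected score three or more library SD toward inhibition, starting fluorescence score within five deviations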;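 further: score derived from kinetic fluorescence span divided by baseline fluorescence per well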
MC4R antag cAMP: antagonists of human melanocortin 4 receptor (MC4R). P32245. MC4R-expressing cells, MTII-stimulated cAMP, LANCE TR-FRET. inhibition, % at 6.5 µM. 360,000 tested, 0.48% active. AID 540295;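 active means inhibition above its plate's cutoff, the mean of tested wells on that plate plus 3 SD, cut at about 29% in these data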
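System: U2OS-MC4R stable cell line; Technique: Eu-cAMP/anti-cAMP TR-FRET, emission 671 nm; Repeats: single well per compound; Also added: Melanotan II; Dosing: one concentration, 6.5 µM nominal; Schedule: 30-min compound, 1-h challenge, 1-h detection, room temperature.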
MC4R barr agon: agonists of human melanocortin 4 receptor (MC4R) beta-arrestin; activation, % at 8.9 µM; P32245; AID 540308; U2OS MC4R beta-arrestin complementation, luminescence; percent of melanotan II response, DMSO zero; 360,000 tested, 0.98% active;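 active means activation above a per-plate cutoff, the mean activation of sample wells on that plate plus 3 SD, cut at about 8% in these data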
MC4R barr ag: human MC4R beta-arrestin agonism confirmation; shares compounds with MC4R barr agon; U2OS MC4R beta-arrestin recruitment, luminescence; scaled DMSO 0%, Melanotan II 100%; activation, % at 8.9 µM; 2,400 tested, 31% active;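 active means mean activation across replicates above the hit cutoff set in the earlier primary screen, cut at about 8% in these data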
MOR DOR agonist: counter-screen for MC4R agonists: agonists of mu-delta opioid heterodimer | shares compounds with MC4R barr agon | U2OS PathHunter beta-arrestin, beta-gal luminescence; percent of deltorphin B response, DMSO zero | activation, % at 9.2 µM | 2,400 tested, 5.8% active | AID 602194;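 active means mean activation across replicates exceeds the hit threshold derived in the earlier primary screen, cut at about 18% in these data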
Of the large screens only hits and unclear results are named; the others gave an inactive call (follow-up assays come after a bar, where shown).

CC(C)Cn1c(SCC(=O)N(C)c2c(N)n(Cc3ccccc3)c(=O)[nH]c2=O)nc2ccccc21	none
Cc1nnnn1/C(=C\c1ccccc1)C(=O)OCC(=O)Nc1cccc(S(=O)(=O)N(C)C)c1	none (no result: CSC inhib, ANO1 block)
CCOC(=O)c1[nH]c2ccc(Cl)cc2c1NC(=O)/C=C/c1ccc2c(c1)OCO2	MC4R barr agon 38 | MC4R barr ag inactive | MOR DOR agonist inactive
C/C(=N\NC(=O)c1ccc(Cl)c(Cl)c1)c1ccc(Br)s1	none
CCSc1ccc(-c2cc(NC=O)c3ncc(-c4cccc(C(=O)NCCN(C)C)c4)n3c2)cc1	MC4R barr agon 11 (no result: CSC inhib, TMEM16A act, Beta cell apopt, ANO1 block) | MC4R barr ag 13 | MOR DOR agonist inactive
C=CCn1c(-c2ccccc2)cc(SC)c(C#N)c1=O	MC4R barr agon 12 | MC4R barr ag inactive | MOR DOR agonist inactive
Cc1ccc(NC(=O)COc2cccc(C)c2C)cc1S(=O)(=O)N1CCCCCC1	none
O=C(NC1CCCC1)C(c1cccnc1)N(Cc1ccccc1F)C(=O)c1csnn1 (centres undefined)	none
O=C(CSCc1ccc(Cl)cc1Cl)Nc1ccc(O)cc1C(=O)O	none
O=C(Nc1cccc(O)c1)c1cc2nc(-c3ccccc3)cc(-c3ccccc3)n2n1	MC4R barr agon 12 | MC4R barr ag inactive | MOR DOR agonist inactive
Cc1cc(Cl)ccc1-c1nc(NC(C)C)nc2ccsc12	none (no result: CSC inhib, TMEM16A act, Beta cell apopt, ANO1 block)
CC(=O)Nc1cc(-c2ccc(F)cc2)cn2c(-c3ccc(S(C)(=O)=O)cc3)cnc12	none (no result: CSC inhib, TMEM16A act, Beta cell apopt, ANO1 block)
Cc1ccccc1-c1nc(-c2ccc(NC(=O)c3ccc4c(c3)OCO4)cc2)no1	MC4R barr agon 23 | MC4R barr ag 17 | MOR DOR agonist inactive
COc1ccc(OC)c(NC(=O)c2cc(-c3ccc(C)cc3O)n[nH]2)c1	none
CC1CCCCC1Nc1nc2ccc(Cl)cc2n2cnnc12 (centres undefined)	none
Cc1ccc(/C=C2/SC(=S)N(CCCC(=O)Nc3ccc(O)cc3)C2=O)cc1	MC4R barr agon 17 (no result: CSC inhib, Beta cell apopt, ANO1 block) | MC4R barr ag inactive | MOR DOR agonist inactive
COc1cccc(-c2cnc3c(NC(C)=O)cc(-c4ccc(S(C)(=O)=O)cc4)cn23)c1	MC4R barr agon 11 (no result: CSC inhib, TMEM16A act, Beta cell apopt, ANO1 block) | MC4R barr ag 14 | MOR DOR agonist inactive
O=C1CC(Cc2ccc(Br)cc2)C(=O)N1c1ccccc1 (centres undefined)	none
O=[N+]([O-])c1ccc(S(=O)(=O)Nc2ccc(-c3ccccc3)cc2)cc1	MC4R barr agon 15 (no result: CSC inhib, TMEM16A act, Beta cell apopt, ANO1 block) | MC4R barr ag inactive | MOR DOR agonist inactive
Cc1cc(-c2onc(C)c2C(=O)O)no1	none
CCCCCCn1c(COc2ccccc2F)nnc1SCC(=O)NC1CCS(=O)(=O)C1 (centres undefined)	none (no result: CSC inhib, Beta cell apopt, ANO1 block)
Cc1nc(C)c(-c2ccc(SCC(=O)Nc3ccc(C)c(Cl)c3)nn2)s1	MC4R barr agon 10 | MC4R barr ag inactive | MOR DOR agonist inactive
COc1ccccc1C(=O)NCC(=O)NNC(=O)c1cccs1	none (no result: ANO1 block)
COc1cccc(-c2cnc3c(NC=O)cc(-c4ccc(N(C)C)cc4)cn23)c1	MC4R barr agon 15 (no result: CSC inhib, TMEM16A act, Beta cell apopt, ANO1 block) | MC4R barr ag inactive | MOR DOR agonist inactive
Cc1cccc(OCc2nnc(NC(=O)Cc3cccs3)s2)c1	MC4R barr agon 34 | MC4R barr ag 9.9 | MOR DOR agonist inactive
O=C(CCCCCNc1nc(=S)[nH]c2ccccc12)NCCc1c[nH]c2ccccc12	none
CCOC(=O)c1c(C)[nH]c(C(=O)OCc2ccc([N+](=O)[O-])cc2)c1C	MC4R barr agon 16.8 | MC4R barr ag inactive | MOR DOR agonist inactive
CC(=O)c1c(C)[nH]c(C(=O)OCC(=O)Nc2ccc([N+](=O)[O-])cc2Cl)c1C	MC4R barr agon 27.7 | MC4R barr ag inactive | MOR DOR agonist inactive
COc1ccc(CCNc2nc(-c3ccncc3)cs2)cc1OC	none
COc1ccc(-c2cnnc(N/N=C/c3ccc(OC)c(OC)c3)n2)cc1	MC4R barr agon 13 | MC4R barr ag inactive | MOR DOR agonist inactive
Cc1ccc(NC(=O)c2noc3c2CCCCC3)cc1	none
O=C(NCCc1ccccc1)c1cccc(NC(=O)C2CCCC2)c1	none (no result: CSC inhib, TMEM16A act, Beta cell apopt, ANO1 block)
